Assays:
B16 [1] = assay: Cell cycle arrest in mouse B16 cells assessed as accumulation of cells at G1 phase at 5 uM after 72 hrs by propidium iodide staining based flow cytometry (reference value: 24.06%); format: functional
B16 [2] = assay: Cell cycle arrest in mouse B16 cells assessed as accumulation of cells at G2 phase at 1.25 uM after 72 hrs by propidium iodide staining based flow cytometry (reference value: 16.73%); format: functional
B16 [3] = assay: Cell cycle arrest in mouse B16 cells assessed as accumulation of cells at G2 phase at 2.5 uM after 72 hrs by propidium iodide staining based flow cytometry (reference value: 16.73%); format: functional
B16 [4] = assay: Cell cycle arrest in mouse B16 cells assessed as accumulation of cells at G2 phase at 5 uM after 72 hrs by propidium iodide staining based flow cytometry (reference value: 16.73%); format: functional
B16 [5] = assay: Cell cycle arrest in mouse B16 cells assessed as accumulation of cells at S phase at 1.25 uM after 72 hrs by propidium iodide staining based flow cytometry (reference value: 59.21%); format: functional
B16 [6] = assay: Cell cycle arrest in mouse B16 cells assessed as accumulation of cells at S phase at 2.5 uM after 72 hrs by propidium iodide staining based flow cytometry (reference value: 59.21%); format: functional
B16 [7] = assay: Cell cycle arrest in mouse B16 cells assessed as accumulation of cells at S phase at 5 uM after 72 hrs by propidium iodide staining based flow cytometry (reference value: 59.21%); format: functional
B16 [8] = assay: Cell cycle arrest in mouse B16 cells assessed as accumulation of cells at G2/G1 phase at 1.25 uM after 72 hrs by propidium iodide staining based flow cytometry (reference value: 1.83%); format: functional
B16 [9] = assay: Cell cycle arrest in mouse B16 cells assessed as accumulation of cells at G2/G1 phase at 2.5 uM after 72 hrs by propidium iodide staining based flow cytometry (reference value: 1.83%); format: functional
B16 [10] = assay: Cell cycle arrest in mouse B16 cells assessed as accumulation of cells at G2/G1 phase at 5 uM after 72 hrs by propidium iodide staining based flow cytometry (reference value: 1.83%); format: functional
B16 [11] = assay: Induction of apoptosis in mouse B16 cells assessed as viable cells at 1.25 uM after 72 hrs by Annexin V-FITC/propidium iodide staining-based flow cytometry (reference value: […]); format: functional; settings: B16, 72 h, read-out: Activity
B16 [12] = assay: Induction of apoptosis in mouse B16 cells assessed as early apoptotic cells at 1.25 uM after 72 hrs by Annexin V-FITC/propidium iodide staining-based flow cytometry (reference value: 2.15%); format: functional
How it was run: (§1)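 B16 cells were treated with vehicle or 1.25, 2.5 or 5 µM for 72 h. Annexin V/PI staining was read by flow cytometry. Values are mean ± SE of at least three independent experiments.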

B16 [13] = assay: Induction of apoptosis in mouse B16 cells assessed as late apoptotic cells at 1.25 uM after 72 hrs by Annexin V-FITC/propidium iodide staining-based flow cytometry (reference value: 3.51%); format: functional; how it was run: as §1
B16 [14] = assay: Induction of apoptosis in mouse B16 cells assessed as necrotic cells at 1.25 uM after 72 hrs by Annexin V-FITC/propidium iodide staining-based flow cytometry (reference value: […]); format: functional; how it was run: as §1
B16 [15] = assay: Induction of apoptosis in mouse B16 cells assessed as viable cells at 2.5 uM after 72 hrs by Annexin V-FITC/propidium iodide staining-based flow cytometry (reference value: […]); format: functional; settings: B16, 72 h, read-out: Activity
B16 [16] = assay: Induction of apoptosis in mouse B16 cells assessed as early apoptotic cells at 2.5 uM after 72 hrs by Annexin V-FITC/propidium iodide staining-based flow cytometry (reference value: 2.15%); format: functional; how it was run: as §1
B16 [17] = assay: Induction of apoptosis in mouse B16 cells assessed as late apoptotic cells at 2.5 uM after 72 hrs by Annexin V-FITC/propidium iodide staining-based flow cytometry (reference value: 3.51%); format: functional; how it was run: as §1
B16 [18] = assay: Induction of apoptosis in mouse B16 cells assessed as necrotic cells at 2.5 uM after 72 hrs by Annexin V-FITC/propidium iodide staining-based flow cytometry (reference value: […]); format: functional; how it was run: as §1
B16 [19] = assay: Induction of apoptosis in mouse B16 cells assessed as viable cells at 5 uM after 72 hrs by Annexin V-FITC/propidium iodide staining-based flow cytometry (reference value: […]); format: functional; settings: B16, 72 h, read-out: Activity
B16 [20] = assay: Induction of apoptosis in mouse B16 cells assessed as early apoptotic cells at 5 uM after 72 hrs by Annexin V-FITC/propidium iodide staining-based flow cytometry (reference value: 2.15%); format: functional; how it was run: as §1
B16 [21] = assay: Induction of apoptosis in mouse B16 cells assessed as late apoptotic cells at 5 uM after 72 hrs by Annexin V-FITC/propidium iodide staining-based flow cytometry (reference value: 3.51%); format: functional; how it was run: as §1
B16 [22] = assay: Induction of apoptosis in mouse B16 cells assessed as necrotic cells at 5 uM after 72 hrs by Annexin V-FITC/propidium iodide staining-based flow cytometry (reference value: […]); format: functional; how it was run: as §1
H22 = assay: In vivo antitumor activity […] cells xenografted in mouse assessed as tumor growth inhibitory ratio at 30 mg/kg, ip administered after 7 days of tumor transplantation measured at 25th day after tumor inoculation; format: functional; settings: 168 h, route intraperitoneal
How it was run: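 Mice bearing H22 liver cancer, 10 per group. Test article at 30 mg/kg ip. Vehicle 0.5 mL/mouse iv. Cyclophosphamide 30 mg/kg iv as positive control. Tumor weight recorded to give tumor inhibitory ratio.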

B16 [23] = assay: In vivo antitumor activity against mouse B16 cells xenografted in mouse assessed as tumor growth inhibitory ratio at 30 mg/kg, ip administered after 7 days of tumor transplantation measured at 25th day after tumor inoculation; format: functional; settings: 168 h, route intraperitoneal
Mus musculus [24] = assay: Toxicity against mouse xenografted […] cells assessed as body weight at 30 mg/kg, ip administered after 7 days of tumor transplantation (reference value: 18.1 to 18.6 gms); format: organism-based; parameters: dose 30 mg/kg, route intraperitoneal; settings: in vivo, 168 h
How it was run: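 H22 liver cancer-bearing mice, 10 per group at start and end. Test article given ip at 30 mg/kg, with a vehicle group (0.5 mL/mouse, iv). Body weight was recorded at start and at end, alongside tumor weight.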

Mus musculus [25] = assay: Toxicity against mouse xenografted with mouse B16 cells assessed as body weight at 30 mg/kg, ip administered after 7 days of tumor transplantation (reference value: 18.2 to 18.3 gms); format: organism-based; parameters: dose 30 mg/kg, route intraperitoneal; settings: in vivo, 168 h
[26] = Antiproliferative activity against human HL60 cells assessed as growth inhibition after 72 hrs by MTT assay; format: functional, cell-based; settings: HL-60, 72 h
How it was run: (§2)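 Values are mean ± S.D. from three different experiments, each performed in triplicate.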

[27] = Antiproliferative activity against human Bel7402 cells assessed as growth inhibition after 72 hrs by MTT assay; format: functional, cell-based; settings: Bel-7402, 72 h
How it was run: (§3)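 IC50 is the concentration inhibiting 50% cell growth. Values are mean ± S.D. from three different experiments, each performed in triplicate.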

[28] = Antiproliferative activity against human SF763 cells assessed as growth inhibition after 72 hrs by MTT assay; format: functional, cell-based; settings: SF763, 72 h; how it was run: as §2
HeLa [29] = assay: Antiproliferative activity against human HeLa cells assessed as growth inhibition after 72 hrs by MTT assay; format: functional, cell-based; how it was run: as §3
B16 [30] = assay: Antiproliferative activity against mouse B16 cells assessed as growth inhibition after 72 hrs by MTT assay; format: functional, cell-based; settings: B16, 72 h; how it was run: as §3
[31] = Antiproliferative activity against human HL7702 cells assessed as growth inhibition after 72 hrs by MTT assay; format: cell-based; settings: L02, 72 h
How it was run: (§4)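 MTT assay on normal human hepatocyte line HL-7702, with 72 h treatment. Selectivity index is the IC50 in HL-7702 divided by the IC50 in each cancer cell line.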

[32] = Selectivity index, ratio of IC50 for human HL7702 cells to IC50 for human HL60 cells by MTT assay; how it was run: as §4
Bel-7402 = assay: Selectivity index, ratio of IC50 for human HL7702 cells to IC50 for human BEL7402 cells by MTT assay; how it was run: as §4
[33] = Selectivity index, ratio of IC50 for human HL7702 cells to IC50 for human SF763 cells by MTT assay; how it was run: as §4
HeLa [34] = assay: Selectivity index, ratio of IC50 for human HL7702 cells to IC50 for human HeLa cells by MTT assay; how it was run: as §4
B16 [35] = assay: Selectivity index, ratio of IC50 for human HL7702 cells to IC50 for mouse B16 cells by MTT assay; how it was run: as §4
B16 [36] = assay: Cell cycle arrest in mouse B16 cells assessed as accumulation of cells at G1 phase at 1.25 uM after 72 hrs by propidium iodide staining based flow cytometry (reference value: 24.06%); format: functional
B16 [37] = assay: Cell cycle arrest in mouse B16 cells assessed as accumulation of cells at G1 phase at 2.5 uM after 72 hrs by propidium iodide staining based flow cytometry (reference value: 24.06%); format: functional

`C=C(C)[C@@H]1CC[C@]2(C(=O)N3CCOCC3)CC[C@]3(C)[C@H](CC[C@@H]4[C@@]5(C)Cc6nccnc6[C@@](C)(COC(C)=O)[C@@H]5CC[C@]43C)[C@@H]12` gave an Activity (B16 [1]) of 33.46%, an Activity (B16 [2]) of 9.18% and an Activity (B16 [3]) of 6.54%. The Activity (B16 [4]) was 3.27%, the Activity (B16 [5]) was 61.15% and the Activity (B16 [6]) was 58.79%. For the same molecule, the Activity (B16 [7]) was 63.27%, the Activity (B16 [8]) was 1.82% and the Activity (B16 [9]) was 1.85%. For the same molecule, the Activity (B16 [10]) was 1.85%, the viability at 1.25 µM (B16 [11]) was 82.6% and the Activity (B16 [12]) was 11.33%. It also gave an Activity (B16 [13]) of 5.18%, an Activity (B16 [14]) of 0.86% and a viability at 2.5 µM (B16 [15]) of 67.8%. The Activity (B16 [16]) was 20.14%, the Activity (B16 [17]) was 11.48% and the Activity (B16 [18]) was 0.52%. It also gave a viability at 5 µM (B16 [19]) of 40.6%, an Activity (B16 [20]) of 45.34% and an Activity (B16 [21]) of 12.1%. For the same molecule, the Activity (B16 [22]) was 1.96%, the inhibition in vivo at 30 mg/kg (H22) was 55.6% and the inhibition in vivo at 30 mg/kg (B16 [23]) was 62.7%. For the same molecule, the Activity (Mus musculus [24]) was 25.9 g, the Activity (Mus musculus [25]) was 25.9 g and the IC50 [26] was 7.11 µM. The IC50 [27] was 7.03 µM, the IC50 [28] was 3.53 µM and the IC50 (HeLa [29]) was 5.13 µM. For the same molecule, the IC50 (B16 [30]) was 4.42 µM, the IC50 [31] was 75.4 µM and the “Ratio IC50” value [32] was 11. The “Ratio IC50” value (Bel-7402) was 11, the Ratio IC50 [33] was 21.4 and the Ratio IC50 (HeLa [34]) was 14.7. For the same molecule, the Ratio IC50 (B16 [35]) was 17.1, the Activity (B16 [36]) was 29.67% and the Activity (B16 [37]) was 34.67%.

From ChEMBL document CHEMBL3425458, “Design, synthesis and antitumor activity of triterpenoid pyrazine derivatives from 23-hydroxybetulinic acid” (Eur J Med Chem, 2015)
